As a reminder, the inhibition is the percentage by which the read-out fell short of the control.

Experimental findings from ChEMBL document CHEMBL1926630, “Structure-activity relationships of chalcone analogs as potential inhibitors of ADP- and collagen-induced platelet aggregation” (2011) are described below.

The nature of test [1]: Antiplatelet activity against New Zealand white rabbit platelets assessed as inhibition of ADP-induced platelet aggregation at 50 ug/mL treated 2 mins before ADP challenge measured after 4 mins by turbidimetric analysis. The class given is functional. Conditions: Oryctolagus cuniculus. Put shortly: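 Washed platelets from ear-vein blood (acid-citrate dextrose), washed in Ca²⁺-free Tyrode's with BSA, heparin and apyrase, resuspended in Tyrode's with 1 mM Ca²⁺ at 2.5 × 10⁸/mL. Stirred at 900 rpm, preincubated 2 min at 37 °C with compound or vehicle (DMSO, final 0.5%), then challenged with 20 μM ADP. Maximal light-transmission rise within 4 min; inhibition computed versus vehicle.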

A short description of test [2]: Antiplatelet activity against New Zealand white rabbit platelets assessed as inhibition of collagen-induced platelet aggregation at 50 ug/mL treated 2 mins before collagen challenge measured after 4 mins by turbidimetric analysis. The format is functional. The following applies: Oryctolagus cuniculus. The method in brief: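 Rabbit washed platelets (EDTA-treated PRP, washed in Ca²⁺-free Tyrode's with BSA, heparin and apyrase at 37 °C for 20 min) were resuspended in 1 mM Ca²⁺ Tyrode's at 2.5 × 10⁸/mL. Compound or DMSO vehicle (final 0.5%) was added for 2 min at 37 °C with 900 rpm stirring before collagen. Read-out was peak transmission increase within 4 min, expressed as inhibition relative to vehicle.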

Take `C=CCOc1ccc(C(=O)/C=C/c2cc(OC)ccc2OC)c(O)c1`: the inhibition at 50 µg/mL worked out at 33.6% in test [1] and 57.2% in test [2].
For `COc1ccc(/C=C/C(=O)c2ccc(OCC=C(C)C)cc2O)cc1OC`, in that order: 24.3% and 10.3%.
With `COc1ccc(/C=C/C(=O)c2ccc(OCC=C(C)C)cc2O)cc1`, the inhibition at 50 µg/mL in test [1] was found to be 25.7%; in test [2] it was 17.3%.
For `CCOc1cc(O)c(C(=O)/C=C/c2ccccc2)cc1CN1CCOCC1`, in that order: 39.3% and 2.3%.
For `C=CCOc1ccc(C(=O)/C=C/c2ccc(OC)cc2)c(O)c1`, in that order: 24.9% and 5.5%.
For `C=CCOc1ccc(C(=O)/C=C/c2cc(OC)c(OC)c(OC)c2)c(O)c1`, the inhibition at 50 µg/mL in test [1] worked out at 70.4%; in test [2] it was 43.2%.
Take `C=CCOc1ccc(C(=O)/C=C/c2ccc3c(c2)OCO3)c(O)c1`: the inhibition at 50 µg/mL was found to be 21.4% in test [1] and 7.9% in test [2].
On to `C=CCOc1ccc(C(=O)/C=C/c2cc(OC)cc(OC)c2)c(O)c1`, for which the inhibition at 50 µg/mL in test [1] stood at 30.8%; in test [2] it was 13.4%.
For `O=C(/C=C/c1ccccc1)c1cccc(O)c1CN1CCOCC1`, in that order: 100% and 89.8%.
In the same order, the values of `CCOc1cc(O)c(C(=O)/C=C/c2sccc2C)cc1CN1CCOCC1` are 32.3% and 0%.
On to `Cc1ccsc1/C=C/C(=O)c1ccc(O)c(CN2CCOCC2)c1`, for which the inhibition at 50 µg/mL in test [1] was determined as 21.4%; in test [2] it was 12.5%.
For `O=C(/C=C/c1cccs1)c1cccc(O)c1CN1CCOCC1`, in that order: 100% and 83.5%.
In the same order, the values of `C=CCOc1ccc(C(=O)/C=C/c2ccc(OC)c(OC)c2OC)c(O)c1` are 26.4% and 14.9%.
In the same order, the values of `C=CCOc1ccc(C(=O)/C=C/c2cccc(OC)c2OC)c(O)c1` are 30.8% and 44.7%.
Consider `CCOc1cc(O)c(C(=O)/C=C/c2cccnc2)cc1CN1CCOCC1`, for which the figures for the inhibition at 50 µg/mL in test [1] and in test [2] were 100% and 46.9%, respectively.
Regarding `COc1cc(O)c(C(=O)/C=C/c2cccnc2)cc1CN1CCOCC1`, the inhibition at 50 µg/mL in test [1] is 100%; in test [2], 96.1%.
For `O=C(/C=C/c1ccco1)c1ccc(O)c(CN2CCOCC2)c1`, in that order: 18.4% and 4.7%.
In the same order, the values of `COc1ccc(/C=C/C(=O)c2ccc(OCC=C(C)C)cc2O)c(OC)c1OC` are 21.4% and 12.6%.
For `COc1cc(O)c(C(=O)/C=C/c2ccco2)cc1CN1CCOCC1`, in that order: 17.2% and 19.7%.
For the compound `CC(C)Oc1ccc(C(=O)/C=C/c2cccs2)c(O)c1CN1CCOCC1`, the inhibition at 50 µg/mL in test [1] stood at 29%; in test [2] it was 3.2%.
In the same order, the values of `CCOc1cc(O)c(C(=O)/C=C/c2ccco2)cc1CN1CCOCC1` are 22.5% and 0%.
For the compound `O=C(/C=C/c1ccccn1)c1ccc(O)c(CN2CCOCC2)c1`, the results for the inhibition at 50 µg/mL in test [1] and in test [2] were 99.3% and 63.5%, respectively.
In the same order, the values of `CCOc1cc(O)c(C(=O)/C=C/c2ccc(C)o2)cc1CN1CCOCC1` are 16.5% and 0%.
Regarding `C=CCOc1ccc(C(=O)/C=C/c2ccc(OC)cc2OC)c(O)c1`, the figures for the inhibition at 50 µg/mL in test [1] and in test [2] were 35.2% and 53.4%, respectively.
With `COc1ccc(/C=C/C(=O)c2cccnc2)c(CN2CCCCC2)c1O`, the inhibition at 50 µg/mL worked out at 100% in test [1] and 98.4% in test [2].
In the same order, the values of `COc1ccc(/C=C/C(=O)c2cccc(C)c2)c(CN2CCOCC2)c1O` are 100% and 78%.
With `COc1cccc(/C=C/C(=O)c2ccc(OCC=C(C)C)cc2O)c1OC`, the results for the inhibition at 50 µg/mL in test [1] and in test [2] were 21.3% and 19.7%, respectively.
Take `Cc1ccsc1/C=C/C(=O)c1cccc(O)c1CN1CCOCC1`: the inhibition at 50 µg/mL in test [1] was found to be 79.1%; in test [2] it was 65.5%.
In the same order, the values of `COc1ccc(/C=C/C(=O)c2ccc(C)cc2)c(CN2CCOCC2)c1O` are 99.3% and 57.6%.
For `COc1ccc(/C=C/C(=O)c2ccc(OCC=C(C)C)cc2O)cc1O`, in that order: 23% and 13.4%.
In the same order, the values of `C=CCOc1ccc(C(=O)/C=C/c2cc(OC)c(OC)cc2OC)c(O)c1` are 21.6% and 0%.
For `CC(C)=CCOc1ccc(C(=O)/C=C/c2ccccc2)c(O)c1` [CORDOIN], the inhibition at 50 µg/mL was found to be 16.4% in test [1] and 6.3% in test [2].
In the case of `O=C(/C=C/c1ccccn1)c1ccc(O)c(CN2CCOCC2)c1O`, the inhibition at 50 µg/mL in test [1] was determined as 100%; in test [2], 12.5%.
On to `O=C(/C=C/c1cccs1)c1ccc(O)c(CN2CCOCC2)c1`, for which the inhibition at 50 µg/mL in test [1] was 23.4%; in test [2], 25%.
`C=CCOc1ccc(C(=O)/C=C/c2ccccc2)c(O)c1`: the inhibition at 50 µg/mL in test [1] was found to be 25.6%; in test [2] it was 6.3%.
For the compound `COc1ccc(OC)c(/C=C/C(=O)c2ccc(OCC=C(C)C)cc2O)c1`, the inhibition at 50 µg/mL in test [1] was found to be 22.8%; in test [2] it was 14.9%.
Turning to `O=C(/C=C/c1ccncc1)c1ccc(CN2CCOCC2)c(O)c1`, the inhibition at 50 µg/mL in test [1] and in test [2] was 100% throughout.
As for `CC(C)Oc1cc(O)c(C(=O)/C=C/c2cccs2)cc1CN1CCOCC1`, the results for the inhibition at 50 µg/mL in test [1] and in test [2] were 23.4% and 0%, respectively.
Consider `CC(C)=CCOc1ccc(C(=O)/C=C/c2sccc2C)c(O)c1CN1CCOCC1`, for which the inhibition at 50 µg/mL amounted to 14.2% in test [1] and 11.1% in test [2].
On to `CCOc1cc(O)c(C(=O)/C=C/c2ccccn2)cc1CN1CCOCC1`, for which the inhibition at 50 µg/mL in test [1] was 100%; in test [2], 43%.
Regarding `COc1ccc(/C=C/C(=O)c2ccco2)c(CN2CCCCC2)c1O`, the inhibition at 50 µg/mL in test [1] was 100%; in test [2], 93.7%.
For `COc1cc(O)c(C(=O)/C=C/c2cccs2)cc1CN1CCOCC1`, in that order: 26.4% and 11.1%.
For `COc1ccc(/C=C/C(=O)c2ccc(OCC=C(C)C)cc2O)c(OC)c1`, in that order: 42.7% and 39.2%.
For `COc1cc(/C=C/C(=O)c2ccc(OCC=C(C)C)cc2O)cc(OC)c1OC`, in that order: 27.1% and 7.9%.
Regarding `O=C(/C=C/c1ccccn1)c1ccc(CN2CCOCC2)c(O)c1CN1CCOCC1`, the inhibition at 50 µg/mL in test [1] and in test [2] was 100% each time.
With `O=C(/C=C/c1ccco1)c1cccc(O)c1CN1CCOCC1`, the inhibition at 50 µg/mL in test [1] is 100%; in test [2], 60.8%.
Consider `O=C(/C=C/c1cccnc1)c1ccc(CN2CCOCC2)c(O)c1`, for which the inhibition at 50 µg/mL in test [1] is 100%; in test [2] it was 95.3%.
For the compound `COc1ccc(C(=O)/C=C/c2ccccn2)c(O)c1CN1CCOCC1`, the values for the inhibition at 50 µg/mL in test [1] and in test [2] were 100% and 93.7%, respectively.
As for `COc1cc(O)c(C(=O)/C=C/c2ccccc2)cc1CN1CCOCC1`, the inhibition at 50 µg/mL turned out to be 97.2% in test [1] and 29.2% in test [2].
In the same order, the values of `O=C(/C=C/c1ccccn1)c1ccc(CN2CCOCC2)c(O)c1` are 100% and 98.4%.
Regarding `CC(C)=CCOc1ccc(C(=O)/C=C/c2ccc3c(c2)OCO3)c(O)c1`, the inhibition at 50 µg/mL in test [1] came to 20%; in test [2], 17.3%.
For `COc1ccc(/C=C/C(=O)c2cc(CN3CCOCC3)c(OC)cc2O)cc1`, in that order: 36.7% and 7.1%.
For `O=C(/C=C/c1ccccc1)c1ccc(O)c(CN2CCOCC2)c1`, in that order: 34.2% and 20.3%.
As for `COc1cc(OC)c(OC)cc1/C=C/C(=O)c1ccc(OCC=C(C)C)cc1O`, the results for the inhibition at 50 µg/mL in test [1] and in test [2] were 15.7% and 4%, respectively.
Regarding `COc1ccc(/C=C/C(=O)c2cccs2)c(CN2CCCCC2)c1O`, the inhibition at 50 µg/mL in test [1] amounted to 100%; in test [2], 95.2%.
For `O=C(/C=C/c1ccncc1)c1ccc(O)c(CN2CCOCC2)c1`, in that order: 100% and 79.4%.
Take `O=C(/C=C/c1cccnc1)c1ccc(O)c(CN2CCOCC2)c1`: the inhibition at 50 µg/mL in test [1] came to 100%; in test [2] it was 56.4%.
For `O=C(/C=C/c1ccccn1)c1cc(CN2CCOCC2)c(O)c(CN2CCOCC2)c1`, in that order: 100% and 78.6%.
As for `COc1cc(/C=C/C(=O)c2ccc(OCC=C(C)C)cc2O)cc(OC)c1`, the inhibition at 50 µg/mL in test [1] was found to be 20.7%; in test [2] it was 8.7%.
In the same order, the values of `Cc1ccc(/C=C/C(=O)c2ccc(O)c(CN3CCOCC3)c2)o1` are 12.8% and 0%.
For the compound `Cc1ccsc1/C=C/C(=O)c1cc(CN2CCOCC2)c(O)c(CN2CCOCC2)c1`, the values for the inhibition at 50 µg/mL in test [1] and in test [2] were 24.9% and 50%, respectively.
